Measured values from ChEMBL document CHEMBL4270591, “Exploitation of new chalcones and 4H-chromenes as agents for cancer treatment” (Eur J Med Chem, 2018).
The source made the active and inactive calls. No cut-off for these calls is given here.

Experiments:
[1] = system: MCF7; assay: Anticancer activity against human MCF7 cells assessed as cell viability at 10 uM after 72 hrs by sulforhodamine B assay relative to control; format: functional; details: MCF7, 72 h, read-out: Activity
[2] = system: MCF7; assay: Induction of apoptosis in human MCF7 cells at IC50 after 48 hrs by Annexin-V-FITC/propidium iodide staining based flow cytometry; format: functional, cell-based
Outline: (§1)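 Floating and adherent cells were pooled and resuspended in binding buffer. Staining with FITC-annexin V and PI for 15 min at room temperature in the dark, followed by flow cytometry quadrant analysis normalised to untreated cells. Two independent experiments, triplicates within each.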

[3] = system: MCF7; assay: Antiproliferative activity against human MCF7 cells after 72 hrs in presence of doxorubicin by sulforhodamine B assay; format: functional, cell-based; details: MCF7, 72 h
[4] = system: MCF-10A; assay: Cytotoxicity against human MCF10A cells after 72 hrs in presence of doxorubicin by sulforhodamine B assay; format: cell-based
[5] = Cytotoxicity against human MCF10A cells assessed as cell viability at 10 uM after 72 hrs by sulforhodamine B assay relative to control; format: cell-based, MCF-10A; details: read-out: Activity
[6] = Selectivity index, ratio of IC50 for human MCF10A cells in presence of doxorubicin to IC50 for human MCF7 cells in presence of doxorubicin; format: toxicity; details: MCF10A cells and MCF7 cells, read-out: Ratio IC50
[7] = system: Hs-578T; assay: Anticancer activity against human Hs 578T cells after 72 hrs by sulforhodamine B assay; format: functional, cell-based
Outline: (§2)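 Cells seeded at 3000 cells/100 µL per well, left to adhere overnight (18-20 h), then exposed to a range of compound concentrations for 72 h. Vehicle control was 0.5% DMSO. Cytotoxicity was read by sulforhodamine B at 490 nm, with 690 nm as background. IC50 came from sigmoidal variable-slope nonlinear regression on log-transformed data, from at least three independent experiments, each in triplicate.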

[8] = system: Hs-578T; assay: Anticancer activity against human Hs 578T cells assessed as cell viability at 10 uM after 72 hrs by sulforhodamine B assay relative to control; format: functional; details: read-out: Activity
[9] = system: MCF7; assay: Anticancer activity against human MCF7 cells after 72 hrs by sulforhodamine B assay; format: functional, cell-based; details: MCF7, 72 h; outline: as §2
[10] = system: MCF-10A; assay: Cytotoxicity against human MCF10A cells after 72 hrs by sulforhodamine B assay; format: cell-based; outline: as §2
[11] = system: MCF7; assay: Induction of apoptosis in human MCF7 cells assessed as decrease in Bcl-xL level at IC50 after 48 hrs by Western blot analysis
[12] = system: MCF7; assay: Induction of microtubule disruption in human MCF7 cells at IC50 after 12 hrs by DAPI staining based microscopic analysis; format: cell-based
Outline: (§3)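 MCF-7 cells seeded at 2.0×10^5 per well and incubated overnight. Treatment at IC50 for 12 h, with 0.5% DMSO vehicle and paclitaxel (2 µM) as reference. Fixation in methanol for 20 min at -20 °C and blocking in 5% BSA. β-tubulin antibody (1:200) for 2 h, fluorescent secondary for 1 h, and DAPI nuclear counterstain. Confocal imaging with a 60x oil objective, 405/488 nm excitation.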

[13] = system: MCF7; assay: Induction of apoptosis in human MCF7 cells assessed as increase in cleaved PARP level at IC50 after 24 hrs by Western blot analysis; format: functional, cell-based
Outline: (§4)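 MCF-7 cells at 70-80% confluence were treated at IC50 or with 0.5% DMSO for 24 h. Lysis in Tris/NaCl/EDTA buffer with NP-40, Triton X-100, phosphatase and protease inhibitors. 20 µg protein run on 12% SDS-PAGE and transferred to nitrocellulose. Probed overnight at 4 °C with anti-PARP (1:500) or anti-BIM (1:1000), then HRP secondaries and chemiluminescence. At least two independent experiments.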

[14] = system: MCF7; assay: Induction of apoptosis in human MCF7 cells assessed as increase in Bim level at IC50 after 24 hrs by Western blot analysis; format: functional, cell-based; outline: as §4
[15] = system: Hs-578T; assay: Anticancer activity against human Hs 578T cells assessed as cell viability at 30 uM after 72 hrs by sulforhodamine B assay relative to control; format: functional; details: read-out: Activity
[16] = system: MCF7; assay: Cell cycle arrest in human MCF7 cells at IC50 after 48 hrs by propidium iodide staining based flow cytometry; format: functional
Outline: (§5)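 MCF-7 cells seeded at 2.5×10^5 per well and grown overnight. […] Cells fixed in 70% ethanol for at least 30 min at 4 °C, then stained with PI (50 µg/mL) plus RNase A and Triton X-100 for 1 h in the dark at […]. Flow cytometry with 488 nm excitation gave the phase distribution. Two independent biological replicates.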

[17] = Cytotoxicity against human MCF10A cells assessed as cell viability at 30 uM after 72 hrs by sulforhodamine B assay relative to control; format: cell-based, MCF-10A; details: read-out: Activity
[18] = system: MCF7; assay: Antimigratory activity against human MCF7 cells assessed as reduction in cell migration at half IC50 to IC50 after 12 to 48 hrs by microscopy based wound healing assay; format: functional
Outline: (§6)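 Wound healing: MCF-7 cells plated at 9.0 × 10^5 per 2 mL and grown overnight to confluence. Two scratches made with a pipette tip, then wash with PBS. Treatment at IC50 or ½ IC50, or 0.5% DMSO. Four positions per wound were imaged at 0, 12, 24 and 48 h at 100x. Migration distances were measured and normalised to control. Three independent experiments.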

[19] = system: MCF7; assay: Antiproliferative activity against human MCF7 cells at half IC50 to IC50 after 24 to 48 hrs by Brdu incorporation assay; format: functional, cell-based
Outline: (§7)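 Labelling with 20 µM BrdU (final) for 6 h. FixDenat 30 min, then anti-BrdU-POD 90 min at room temperature. Substrate colour for 5-10 min, stopped with H2SO4, absorbance at 450 nm (reference 690 nm). Cell-free blanks included. At least three independent experiments in triplicate.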

[20] = system: MCF7; assay: Anticancer activity against human MCF7 cells assessed as cell viability at 30 uM after 72 hrs by sulforhodamine B assay relative to control; format: functional; details: MCF7, 72 h, read-out: Activity
[21] = system: MCF7; assay: Induction of apoptosis in human MCF7 cells assessed as increase in late apoptotic cells at IC50 after 48 hrs by Annexin-V-FITC/propidium iodide staining based flow cytometry; format: functional, cell-based; outline: as §1
[22] = system: MCF7; assay: Cell cycle arrest in human MCF7 cells assessed as accumulation at sub-G0/G1 phase at IC50 after 48 hrs by propidium iodide staining based flow cytometry; format: functional; outline: as §5
[23] = system: MCF7; assay: Cell cycle arrest in human MCF7 cells assessed as DNA fragmentation at IC50 after 48 hrs by propidium iodide staining based flow cytometry; format: functional; outline: as §5
[24] = system: MCF7; assay: Antiproliferative activity against human MCF7 cells at IC50 after 48 hrs by Brdu incorporation assay relative to control; format: functional; outline: as §7
[25] = system: MCF7; assay: Induction of apoptosis in human MCF7 cells assessed as increase in early apoptotic cells at IC50 after 48 hrs by Annexin-V-FITC/propidium iodide staining based flow cytometry; format: functional, cell-based; outline: as §1
[26] = system: MCF7; assay: Inhibition of beta-tubulin polymerization in human MCF7 cells assessed as increase in beta-tubulin levels at IC50 after 24 hrs by Western blot analysis; format: cell-based
[27] = system: MCF7; assay: Cell cycle arrest in human MCF7 cells assessed as reduction in G0/G1 population at IC50 after 48 hrs by propidium iodide staining based flow cytometry; format: functional; outline: as §5
[28] = system: MCF7; assay: Antimigratory activity against human MCF7 cells assessed as reduction in cell migration at half IC50 to IC50 after 48 hrs by microscopy based wound healing assay relative to control; format: functional; parameters: scale not given: the % may be the effect or the level left; outline: as §6
[29] = system: MCF7; assay: Induction of microtubule disruption in human MCF7 cells assessed as cell shrinkage at IC50 after 12 hrs by DAPI staining based microscopic analysis; outline: as §3
[30] = system: MCF7; assay: Induction of microtubule disruption in human MCF7 cells assessed as nuclei contraction at IC50 after 12 hrs by DAPI staining based microscopic analysis; format: cell-based
[31] = system: MCF7; assay: Cell cycle arrest in human MCF7 cells assessed as accumulation at G2/M phase at IC50 after 48 hrs by propidium iodide staining based flow cytometry; format: functional; outline: as §5
[32] = system: MCF7; assay: Induction of microtubule disruption in human MCF7 cells assessed as cell rounding at IC50 after 12 hrs by DAPI staining based microscopic analysis; outline: as §3
[33] = system: MCF7; assay: Induction of microtubule disruption in human MCF7 cells assessed as cell detachment at IC50 after 12 hrs by DAPI staining based microscopic analysis; outline: as §3
[34] = system: MCF7; assay: Induction of microtubule disruption in human MCF7 cells assessed as nuclei condensation at IC50 after 12 hrs by DAPI staining based microscopic analysis; format: cell-based

Row | SMILES | viability at 10 µM [1] | IC50 [3] | IC50 [4] | viability at 72 h, 10 µM [5] | selectivity ratio [6] | IC50 [7] | viability at 10 µM [8] | IC50 [9] | IC50 [10] | Activity [11] | Activity [12] | Activity [13] | Activity [14] | viability at 30 µM [15] | viability at 72 h, 30 µM [17] | Activity [18] | viability at 30 µM [20] | Activity [21] | Activity [24] | Activity [25] | further results
1 | O=C(/C=C/c1cc(Br)ccc1O)c1ccc(Br)cc1 | 28.7% | 0.28 µM | 15.1 µM | 32.8% | 53 | 5.88 µM | 63.5% | 3.82 µM | 29.3 µM | Active | inactive | Active | Active | 124% | 47.6% | inactive | 28.3% |  |  |  | Activity [2]: inactive; Activity [16]: inactive; Activity [19]: inactive
2 | COc1cccc(C(=O)/C=C/c2cc(Br)ccc2O)c1 | 26.9% | 0.42 µM | > 60 µM | 33.8% | > 142 | 7.27 µM | 38.5% | 5.07 µM | 40.6 µM | Active | inactive | Active | Active | 55.8% | 66.3% | inactive | 28.3% | Active | >50% | Active | Activity [22]: Active; Activity [23]: Active
3 | COc1cccc(C(=O)CC2C(C#N)=C(N)Oc3c(OC)cc(Br)cc32)c1 (centres undefined) | 55.9% | 0.11 µM | 1.58 µM | 32.3% | 13.4 | 4.52 µM | 46.1% | 3.65 µM | 18.9 µM | Active |  | Active | Active | 83.3% | 46.3% |  | 33.9% | Active | 20% | Active | inhibition [26]: Active; Activity [27]: Active; Activity [28]: 50%; Activity [29]: Active; Activity [30]: Active; Activity [31]: Active; Activity [32]: Active; Activity [33]: Active; Activity [34]: Active
